Test results taken from ChEMBL document CHEMBL3585284, “Preparation and biological evaluation of conformationally constrained BACE1 inhibitors” (Bioorg Med Chem, 2015).

Columns and labels:
[1] = Dissociation constant, pKa of the compound; format: physicochemical
[2] = system: P-gp; experiment: Efflux ratio in P-gp expressing MDCK cells; format: ADME, cell-based, Canis lupus familiaris; conditions: dog, MDCK-MDR1
[3] = system: P-gp; experiment: Permeability in P-gp expressing MDCK cells; format: ADME, cell-based, Canis lupus familiaris; conditions: dog, MDCK-MDR1; read-out: permeability
[4] = Drug metabolism in mouse microsomes; format: ADME, Microsome
[5] = system: Plasma; experiment: Plasma concentration in PDAPP (V717F) transgenic mouse at 100 mg/kg, sc; format: ADME, organism-based; conditions: in vivo
Outline: (§1)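 Brain and plasma samples from PDAPP mice dosed subcutaneously were homogenized (brain) and mixed with methanol/acetonitrile (1:1, v/v) containing internal standard to precipitate protein. After centrifugation, supernatant was diluted 4-fold with water/methanol (1:1, v/v). Drug was quantified against calibration standards by LC–MS/MS on a C18 column.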

[6] = system: Brain; experiment: Drug level in brain of PDAPP (V717F) transgenic mouse at 100 mg/kg, sc; format: ADME, organism-based; conditions: in vivo, read-out: Drug uptake; outline: as §1

Structure (SMILES)	pKa [1]	efflux ratio [2]	Papp [3]	Drug metabolism [4]	concentration [5]	concentration [6]
Cl.NC1=N[C@]23CC[C@H](NC(=O)c4cccc(Cl)c4)C[C@@H]2[C@@H](COC3)S1	9	8.5	22 nm/s			
NC1=NC23CCC(NC(=O)c4cccc(Cl)c4)CC2(COC3)CS1 (racemic)	8.2					
NC1=N[C@]23CC[C@H](NC(=O)c4cccc(Cl)c4)C[C@@H]2[C@@H](COC3)S1				metabolite_notdetected	6.7 µM	0.61 µM

More lines, now with the values ahead:

pKa [1]	efflux ratio [2]	Papp [3]	Drug metabolism [4]	concentration [5]	concentration [6]	Structure (SMILES)
	2.7	72 nm/s				NC1=NC2CCC(OC(=O)c3cccc(Cl)c3)CC2CS1.O=C(O)C(F)(F)F (stereo not given)
			metabolite_notdetected	9.3 µM	0.75 µM	NC1=NC2CCC(NC(=O)c3cccc(Cl)c3)CC2CS1 (stereo not given)
9.7	10	29 nm/s				Cl.NC1=NC2CCC(NC(=O)c3cccc(Cl)c3)CC2CS1 (stereo not given)
